In ChEMBL document CHEMBL1158482, “Dopamine D2, D3, and D4 selective phenylpiperazines as molecular probes to explore the origins of subtype specific receptor binding” (J Med Chem, 2009):

Key:
Format in all cases: cell-based
D(4) dopamine receptor [1] = molecular target: T1, D(4) dopamine receptor (Homo sapiens, UniProt P21917); assay: Displacement of [3H]spiperone from wild type human cloned dopamine D4 receptor expressed in HEK293 cells
T1 sequence (P21917 whole entry): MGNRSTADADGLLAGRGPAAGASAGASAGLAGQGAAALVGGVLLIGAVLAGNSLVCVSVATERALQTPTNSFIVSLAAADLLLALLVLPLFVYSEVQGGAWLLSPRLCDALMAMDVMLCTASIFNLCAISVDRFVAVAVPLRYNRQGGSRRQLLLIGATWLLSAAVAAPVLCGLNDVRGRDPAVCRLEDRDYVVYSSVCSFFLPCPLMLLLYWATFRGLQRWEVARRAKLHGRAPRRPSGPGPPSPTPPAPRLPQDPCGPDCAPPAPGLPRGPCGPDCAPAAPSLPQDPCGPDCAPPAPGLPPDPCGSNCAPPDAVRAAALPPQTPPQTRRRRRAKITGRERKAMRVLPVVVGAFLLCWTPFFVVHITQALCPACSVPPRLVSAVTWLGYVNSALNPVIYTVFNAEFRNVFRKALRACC

HEK293 [2] = assay: Selectivity ratio of Ki for human cloned dopamine D2L receptor D3.32E mutant to Ki for wild type human cloned dopamine D2L receptor expressed in HEK293 cells
Procedure, shortened: (§1)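 Wild-type or mutant receptor cDNA transiently transfected into HEK-293 cells, which were grown in MEM with 10% FBS at 37 °C and 5% CO2 and harvested 48 h after transfection. Membranes were homogenised and pelleted at 50000g. Competition against [3H]spiperone (0.1-0.7 nM final) used 20-200 μg/mL protein. Ki was derived from EC50, 2-18 independent experiments in triplicate. Ratios are mutant Ki over wild-type Ki.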

HEK293 [3] = assay: Selectivity ratio of Ki for human cloned dopamine D2L receptor V2.61F mutant to Ki for wild type human cloned dopamine D2L receptor expressed in HEK293 cells; procedure, shortened: as §1
HEK293 [4] = assay: Selectivity ratio of Ki for human cloned dopamine D2L receptor L2.64F mutant to Ki for wild type human cloned dopamine D2L receptor expressed in HEK293 cells; procedure, shortened: as §1
HEK293 [5] = assay: Selectivity ratio of Ki for human cloned dopamine D2L receptor FV3.28,3.29LM mutant to Ki for wild type human cloned dopamine D2L receptor expressed in HEK293 cells; procedure, shortened: as §1
HEK293 [6] = assay: Selectivity ratio of Ki for human cloned dopamine D2L receptor V2.61F/FV3.28,3.29LM mutant to Ki for wild type human cloned dopamine D2L receptor expressed in HEK293 cells; procedure, shortened: as §1
HEK293 [7] = assay: Selectivity ratio of Ki for human cloned dopamine D2L receptor E181V/I183S mutant to Ki for wild type human cloned dopamine D2L receptor expressed in HEK293 cells; procedure, shortened: as §1
HEK293 [8] = assay: Selectivity ratio of Ki for human cloned dopamine D2L receptor H6.55A mutant to Ki for wild type human cloned dopamine D2L receptor expressed in HEK293 cells; procedure, shortened: as §1
HEK293 [9] = assay: Selectivity ratio of Ki for human cloned dopamine D2L receptor H6.55F mutant to Ki for wild type human cloned dopamine D2L receptor expressed in HEK293 cells; procedure, shortened: as §1
HEK293 [10] = assay: Selectivity ratio of Ki for human cloned dopamine D3 receptor D3.32E mutant to Ki for wild type human cloned dopamine D3 receptor expressed in HEK293 cells; procedure, shortened: as §1
HEK293 [11] = assay: Selectivity ratio of Ki for human cloned dopamine D3 receptor V2.61F mutant to Ki for wild type human cloned dopamine D3 receptor expressed in HEK293 cells; procedure, shortened: as §1
HEK293 [12] = assay: Selectivity ratio of Ki for human cloned dopamine D3 receptor L2.64F mutant to Ki for wild type human cloned dopamine D3 receptor expressed in HEK293 cells; procedure, shortened: as §1
HEK293 [13] = assay: Selectivity ratio of Ki for human cloned dopamine D3 receptor FV3.28,3.29LM mutant to Ki for wild type human cloned dopamine D3 receptor expressed in HEK293 cells; procedure, shortened: as §1
HEK293 [14] = assay: Selectivity ratio of Ki for human cloned dopamine D3 receptor V2.61F/FV3.28,3.29LM mutant to Ki for wild type human cloned dopamine D3 receptor expressed in HEK293 cells; procedure, shortened: as §1
HEK293 [15] = assay: Selectivity ratio of Ki for human cloned dopamine D3 receptor V180E/S182I mutant to Ki for wild type human cloned dopamine D3 receptor expressed in HEK293 cells; procedure, shortened: as §1
HEK293 [16] = assay: Selectivity ratio of Ki for human cloned dopamine D3 receptor H6.55A mutant to Ki for wild type human cloned dopamine D3 receptor expressed in HEK293 cells; procedure, shortened: as §1
D(2) dopamine receptor [17] = molecular target: T2, D(2) dopamine receptor (Homo sapiens, UniProt P14416); assay: Displacement of [3H]spiperone from human cloned dopamine D2L receptor expressed in CHO cells
D(3) dopamine receptor [18] = molecular target: T3, D(3) dopamine receptor (Homo sapiens, UniProt P35462); assay: Displacement of [3H]spiperone from human cloned dopamine D3 receptor expressed in CHO cells
D(4) dopamine receptor [19] = molecular target: T1, D(4) dopamine receptor; assay: Displacement of [3H]spiperone from human cloned dopamine D4 receptor expressed in CHO cells
Procedure, shortened: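 Membranes from CHO cells stably expressing human D4 (Bmax 700-1800 fmol/mg). Curves fit by nonlinear regression, sigmoid model giving IC50 and slope; Ki ± SEM from 2-9 experiments in triplicate.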

CHO [20] = assay: Selectivity ratio of Ki for human cloned dopamine D2L receptor to Ki for human cloned dopamine D3 receptor expressed in CHO cells
CHO [21] = assay: Selectivity ratio of Ki for human cloned dopamine D2L receptor to Ki for human cloned dopamine D4 receptor expressed in CHO cells
D(2) dopamine receptor [22] = molecular target: T2, D(2) dopamine receptor; assay: Displacement of [3H]spiperone from wild type human cloned dopamine D2L receptor expressed in HEK293 cells
[23] = Displacement of [3H]spiperone from human cloned dopamine D2L receptor D3.32E mutant expressed in HEK293 cells
Procedure, shortened: (§2)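 Wild-type or mutant receptor cDNA transiently transfected into HEK-293 cells (CaHPO4 or TransIT-293), grown in MEM with 10% FBS at 37 °C, 5% CO2, harvested 48 h post-transfection. Membranes prepared by homogenization and spin at 50000g.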

[24] = Displacement of [3H]spiperone from human cloned dopamine D2L receptor V2.61F mutant expressed in HEK293 cells; procedure, shortened: as §2
[25] = Displacement of [3H]spiperone from human cloned dopamine D2L receptor L2.64F mutant expressed in HEK293 cells; procedure, shortened: as §2
[26] = Displacement of [3H]spiperone from human cloned dopamine D2L receptor FV3.28,3.29LM mutant expressed in HEK293 cells; procedure, shortened: as §2
[27] = Displacement of [3H]spiperone from human cloned dopamine D2L receptor V2.61F/FV3.28,3.29LM mutant expressed in HEK293 cells; procedure, shortened: as §2
D(2) dopamine receptor [28] = molecular target: D(2) dopamine receptor (Homo sapiens, UniProt P14416, E181V/I183S); assay: Displacement of [3H]spiperone from human cloned dopamine D2L receptor E181V/I183S mutant expressed in HEK293 cells; procedure, shortened: as §1
[29] = Displacement of [3H]spiperone from human cloned dopamine D2L receptor H6.55A mutant expressed in HEK293 cells; procedure, shortened: as §2
[30] = Displacement of [3H]spiperone from human cloned dopamine D2L receptor H6.55F mutant expressed in HEK293 cells; procedure, shortened: as §2
D(3) dopamine receptor [31] = molecular target: T3, D(3) dopamine receptor; assay: Displacement of [3H]spiperone from wild type human cloned dopamine D3 receptor expressed in HEK293 cells
D(3) dopamine receptor [32] = molecular target: D(3) dopamine receptor (Homo sapiens, UniProt P35462, D110E); assay: Displacement of [3H]spiperone from human cloned dopamine D3 receptor D3.32E mutant expressed in HEK293 cells
D(3) dopamine receptor [33] = molecular target: D(3) dopamine receptor (Homo sapiens, UniProt P35462, V87F); assay: Displacement of [3H]spiperone from human cloned dopamine D3 receptor V2.61F mutant expressed in HEK293 cells
D(3) dopamine receptor [34] = molecular target: T3, D(3) dopamine receptor; assay: Displacement of [3H]spiperone from human cloned dopamine D3 receptor L2.64F mutant expressed in HEK293 cells
D(3) dopamine receptor [35] = molecular target: T3, D(3) dopamine receptor; assay: Displacement of [3H]spiperone from human cloned dopamine D3 receptor FV3.28,3.29LM mutant expressed in HEK293 cells
D(3) dopamine receptor [36] = molecular target: D(3) dopamine receptor (Homo sapiens, UniProt P35462, F106L/V107M/V87F); assay: Displacement of [3H]spiperone from human cloned dopamine D3 receptor V2.61F/FV3.28,3.29LM mutant expressed in HEK293 cells
D(3) dopamine receptor [37] = molecular target: D(3) dopamine receptor (Homo sapiens, UniProt P35462, S182I/V180E); assay: Displacement of [3H]spiperone from human cloned dopamine D3 receptor V180E/S182I mutant expressed in HEK293 cells
D(3) dopamine receptor [38] = molecular target: D(3) dopamine receptor (Homo sapiens, UniProt P35462, H349A); assay: Displacement of [3H]spiperone from human cloned dopamine D3 receptor H6.55A mutant expressed in HEK293 cells
Chain of D(3) dopamine receptor (Homo sapiens, UniProt P35462, H349A) (P35462 as listed by the source H349A): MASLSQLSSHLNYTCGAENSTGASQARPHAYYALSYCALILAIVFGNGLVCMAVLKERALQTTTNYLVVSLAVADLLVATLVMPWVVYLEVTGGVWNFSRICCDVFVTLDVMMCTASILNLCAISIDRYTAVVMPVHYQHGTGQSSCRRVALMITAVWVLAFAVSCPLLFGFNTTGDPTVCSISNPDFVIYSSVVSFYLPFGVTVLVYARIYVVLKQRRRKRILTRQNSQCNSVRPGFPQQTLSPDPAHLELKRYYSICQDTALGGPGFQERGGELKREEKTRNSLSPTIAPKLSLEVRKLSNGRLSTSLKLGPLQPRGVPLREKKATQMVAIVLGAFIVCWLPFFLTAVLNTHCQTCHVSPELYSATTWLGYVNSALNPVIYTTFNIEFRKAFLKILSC

T2 sequence (P14416 whole entry): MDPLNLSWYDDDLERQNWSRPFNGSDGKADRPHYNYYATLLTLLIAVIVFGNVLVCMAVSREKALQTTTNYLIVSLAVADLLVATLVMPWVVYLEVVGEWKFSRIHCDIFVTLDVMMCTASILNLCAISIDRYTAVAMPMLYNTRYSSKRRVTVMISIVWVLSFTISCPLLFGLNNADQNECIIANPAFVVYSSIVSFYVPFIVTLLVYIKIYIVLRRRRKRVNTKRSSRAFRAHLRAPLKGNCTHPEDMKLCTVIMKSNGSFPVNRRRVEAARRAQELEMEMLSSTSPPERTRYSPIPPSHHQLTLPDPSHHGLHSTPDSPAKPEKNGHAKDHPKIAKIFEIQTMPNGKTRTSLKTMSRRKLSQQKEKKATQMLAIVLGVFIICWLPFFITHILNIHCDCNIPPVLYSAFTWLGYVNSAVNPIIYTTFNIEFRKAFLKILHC
T3 sequence (P35462 whole entry): as the sequence (P35462 as listed by the source H349A) above, with S9G, A349H counted along it
Chain of D(3) dopamine receptor (Homo sapiens, UniProt P35462, V87F) (P35462 as listed by the source V87F): as the sequence (P35462 as listed by the source H349A) above, with V87F, A349H counted along it
Chain of D(2) dopamine receptor (Homo sapiens, UniProt P14416, E181V/I183S) (P14416 whole entry E181V/I183S): as the sequence (P14416 whole entry) above, with E181V, I183S counted along it
Chain of D(3) dopamine receptor (Homo sapiens, UniProt P35462, D110E) (P35462 as listed by the source D110E): as the sequence (P35462 as listed by the source H349A) above, with D110E, A349H counted along it
Chain of D(3) dopamine receptor (Homo sapiens, UniProt P35462, F106L/V107M/V87F) (P35462 as listed by the source V87F/F106L/V107M): as the sequence (P35462 as listed by the source H349A) above, with V87F, F106L, V107M, A349H counted along it
Chain of D(3) dopamine receptor (Homo sapiens, UniProt P35462, S182I/V180E) (P35462 as listed by the source V180E/S182I): as the sequence (P35462 as listed by the source H349A) above, with V180E, S182I, A349H counted along it

SMILES	Ki (D(4) dopamine receptor [1]) [nM]	Ratio Ki (HEK293 [2])	Ratio Ki (HEK293 [3])	Ratio Ki (HEK293 [4])	Ratio Ki (HEK293 [5])	Ratio Ki (HEK293 [6])	Ratio Ki (HEK293 [7])	Ratio Ki (HEK293 [8])	Ratio Ki (HEK293 [9])	Ratio Ki (HEK293 [10])	Ratio Ki (HEK293 [11])	Ratio Ki (HEK293 [12])	Ratio Ki (HEK293 [13])	Ratio Ki (HEK293 [14])	Ratio Ki (HEK293 [15])	Ratio Ki (HEK293 [16])	Ki (D(2) dopamine receptor [17]) [nM]	Ki (D(3) dopamine receptor [18]) [nM]	Ki (D(4) dopamine receptor [19]) [nM]	Ratio Ki (CHO [20])	other results
COc1ccccc1N1CCN(Cc2cc3ccccn3n2)CC1	2.3	4.4	0.27	1.8	0.13	0.15	10.5	0.18	1.2	0.9	3	0.9	0.06	0.07	0.44	0.08	280	1200	1.2	0.23	Ratio Ki (CHO [21]): 230; Ki (D(2) dopamine receptor [22]): 350 nM; Ki [23]: 1500 nM; Ki [24]: 94 nM; Ki [25]: 610 nM; Ki [26]: 46 nM; Ki [27]: 54 nM; Ki (D(2) dopamine receptor [28]): 3600 nM; Ki [29]: 63 nM; Ki [30]: 590 nM; Ki (D(3) dopamine receptor [31]): 770 nM; Ki (D(3) dopamine receptor [32]): 680 nM; Ki (D(3) dopamine receptor [33]): 2300 nM; Ki (D(3) dopamine receptor [34]): 720 nM; Ki (D(3) dopamine receptor [35]): 44 nM; Ki (D(3) dopamine receptor [36]): 51 nM; Ki (D(3) dopamine receptor [37]): 340 nM; Ki (D(3) dopamine receptor [38]): 61 nM
CSc1ccccc1N1CCN(CCCNC(=O)c2cnn3ccccc23)CC1	26	74	45	303	16	9	12	0.05	7.7	25	29	17	12	0.31	0.13	0.5	1.4	18	8.8	0.08	Ratio Ki (CHO [21]): 0.16; Ki (D(2) dopamine receptor [22]): 2.2 nM; Ki [23]: 160 nM; Ki [24]: 100 nM; Ki [25]: 660 nM; Ki [26]: 35 nM; Ki [27]: 20 nM; Ki (D(2) dopamine receptor [28]): 26 nM; Ki [29]: 0.1 nM; Ki [30]: 17 nM; Ki (D(3) dopamine receptor [31]): 26 nM; Ki (D(3) dopamine receptor [32]): 650 nM; Ki (D(3) dopamine receptor [33]): 740 nM; Ki (D(3) dopamine receptor [34]): 740 nM; Ki (D(3) dopamine receptor [35]): 430 nM; Ki (D(3) dopamine receptor [36]): 320 nM; Ki (D(3) dopamine receptor [37]): 8 nM; Ki (D(3) dopamine receptor [38]): 3.4 nM
